# Results of several laboratories.
# Compare with care: the assays were run in different laboratories.
# Organism: Staphylococcus aureus
# Observed: microbial growth
Compound,assay,system,setting,MIC
CN[C@H](CC(C)C)C(=O)N[C@H]1C(=O)N[C@@H](CC(N)=O)C(=O)N[C@H]2C(=O)N[C@H]3C(=O)N[C@H](C(=O)N[C@H](C(=O)O)c4cc(O)cc(O)c4-c4cc3ccc4O)[C@H](O)c3ccc(c(Cl)c3)Oc3cc2cc(c3O[C@@H]2O[C@H](CO)[C@@H](O)[C@H](O)[C@H]2O[C@H]2C[C@](C)(N)[C@H](O)[C@H](C)O2)Oc2ccc(cc2Cl)[C@H]1O,,ATCC29213 MSSA,,0.67 µM
O=C(N[C@H](CO)[C@H](O)c1ccc([N+](=O)[O-])cc1)C(Cl)Cl,,,24 h,5 to 10 µM
CC(C)(C)OC(=O)N[C@H]1CCN(c2cc(C(=O)NCC(=O)O)ccc2NC(=O)c2cc(Br)c(Br)[nH]2)C1,broth dilution,ATCC29213,,> 32 µg/mL
Cc1nn(-c2ccccc2)c2c1C(c1c[nH]c3ccccc13)N(C(=O)c1ccncc1)N2 (centres unmarked),,MTCC96,24 h,> 100 µg/mL
C=C/C=C(\C)CC[C@@H]1C[C@@H](O)CC(=O)O1,broth dilution,ATCC6538P,,256 µg/mL
Nc1ccccc1OC(=O)C=Cc1ccc(O)c(O)c1,broth dilution,FDA209,,8 µg/mL
Cc1[nH]c(C(=O)Nc2ccc(C(=O)NCC(=O)O)cc2N2CCNCC2)c(Cl)c1Cl.Cl,broth dilution,ATCC29213,,> 32 µg/mL
CC(O)CSc1nnc(-c2cc3ccccc3o2)n1-c1ccccc1 (centres unmarked),,,,2500 µg/mL
Cc1[nH]c(C(=O)Nc2ccc(C(=O)NCC(=O)O)cc2N2CC[C@H](N)C2)c(Cl)c1Cl.Cl,broth dilution,ATCC29213,,> 32 µg/mL
Cc1nn(-c2ccccc2)c2c1C(c1ccco1)N(C(=O)c1ccncc1)N2 (centres unmarked),,MTCC96,24 h,64 µg/mL
CC1CCC(C(C)C)C(OC(=O)C=Cc2ccc(O)c(O)c2)C1 (centres unmarked),broth dilution,FDA209,,4 µg/mL
O=C(OC[C@H]1O[C@@H](OC(=O)c2cc(O)c(O)c(O)c2)[C@H](OC(=O)c2cc(O)c(O)c(O)c2)[C@@H](OC(=O)c2cc(O)c(O)c(O)c2)[C@@H]1OC(=O)c1cc(O)c(O)c(O)c1)c1cc(O)c(O)c(O)c1,broth dilution,,16 h,100 µg/mL
O=C(C=Cc1ccc(O)c(O)c1)Oc1ccccc1,broth dilution,FDA209,,16 µg/mL
Cc1[nH]c(C(=O)Nc2ccc(C(=O)NCC(=O)O)cc2N2CC[C@H](NC(=O)OC(C)(C)C)C2)c(Cl)c1Cl,broth dilution,ATCC29213,,> 32 µg/mL
COc1cc(Cc2cnc(N)nc2N)cc(OC)c1OC,broth dilution,FDA209,,16 µg/mL
CC1(C)S[C@@H]2[C@H](NC(=O)[C@H](N)c3ccccc3)C(=O)N2[C@H]1C(=O)O,,,24 h,< 1.25 µM
Cl.N[C@@H]1CCN(c2cc(C(=O)NCC(=O)O)ccc2NC(=O)c2cc(Br)c(Br)[nH]2)C1,broth dilution,ATCC29213,,> 32 µg/mL
O=c1c(O[C@@H]2O[C@H](CO)[C@@H](O)[C@H](O)[C@H]2O)c(-c2ccc(O)c(O)c2)oc2cc(O)cc(O)c12,broth dilution,,16 h,> 100 µg/mL
Cc1nn(-c2ccccc2)c2c1C(c1ccc(Cl)cc1)N(C(=O)c1ccncc1)N2 (centres unmarked),,MTCC96,24 h,> 100 µg/mL
O=C(C=Cc1ccc(O)c(O)c1)OCCc1ccccc1,broth dilution,FDA209,,16 µg/mL
Cc1[nH]c(C(=O)Nc2ccc(C(=O)NCc3n[nH]c(=O)o3)cc2N2CCNCC2)c(Cl)c1Cl.Cl,broth dilution,ATCC29213,,> 32 µg/mL
CC(O)CSc1nnc(COc2ccc(Cl)cc2Br)n1-c1ccccc1 (centres unmarked),,,,12000 µg/mL
Cc1nn(-c2ccccc2)c2c1C(c1cncs1)N(C(=O)c1ccncc1)N2 (centres unmarked),,MTCC96,24 h,32 µg/mL
Cl.O=C(O)CNC(=O)c1ccc(NC(=O)c2cc(Br)c(Br)[nH]2)c(N2CCNCC2)c1,broth dilution,ATCC29213,,> 32 µg/mL
CC(O)CSc1nnc(-c2ccccc2)n1-c1ccccc1 (centres unmarked),,,,2000 µg/mL
Cc1nn(-c2ccccc2)c2c1C(c1ccc([N+](=O)[O-])cc1)N(C(=O)c1ccncc1)N2 (centres unmarked),,MTCC96,24 h,64 µg/mL
